Data on eleven compounds can be found in ChEMBL document CHEMBL4118202, “Chiral analogues of (+)-cyclazosin as potent α1B-adrenoceptor selective antagonist” (Bioorg Med Chem, 2018).

The structures appear in SMILES notation.

Broadly, the Ki is the dissociation constant of the complex between target and ligand, obtained from inhibition or displacement.

Assay [1] concerns the target T1, Alpha-1B adrenergic receptor (Homo sapiens, UniProt P35368).
T1 sequence (P35368 whole entry): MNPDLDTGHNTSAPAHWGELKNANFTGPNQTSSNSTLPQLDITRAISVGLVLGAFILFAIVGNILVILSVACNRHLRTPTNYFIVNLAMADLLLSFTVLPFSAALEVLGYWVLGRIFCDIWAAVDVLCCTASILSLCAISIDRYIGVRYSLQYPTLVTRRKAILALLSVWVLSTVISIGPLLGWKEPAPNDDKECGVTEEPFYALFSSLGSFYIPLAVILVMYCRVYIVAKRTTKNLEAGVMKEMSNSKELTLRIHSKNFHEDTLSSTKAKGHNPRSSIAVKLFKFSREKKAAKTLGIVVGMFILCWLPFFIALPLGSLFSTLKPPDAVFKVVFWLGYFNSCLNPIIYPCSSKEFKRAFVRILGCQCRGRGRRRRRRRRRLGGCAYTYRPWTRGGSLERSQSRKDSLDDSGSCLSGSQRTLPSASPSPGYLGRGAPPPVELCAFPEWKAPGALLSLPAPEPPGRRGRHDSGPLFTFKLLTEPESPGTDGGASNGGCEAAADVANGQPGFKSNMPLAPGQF
The assay can be described thus: Displacement of [3H]prazosin from human alpha1B adrenergic receptor expressed in CHO cell membranes after 30 mins by rapid filtration method. An outline of the steps:
(§1)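 Membranes (30 μg protein) from CHO cells stably transfected with the human α1a, α1b or α1d receptor. Incubated 30 min at 25 °C in 50 mM Tris-HCl pH 7.4 with 0.1–0.4 nM [3H]prazosin and competitor 1 pM–10 μM. Nonspecific binding defined by 10 μM phentolamine. Stopped by rapid filtration through PEI-treated filters. IC50 converted to Ki by Cheng-Prusoff; pKi from 2–3 experiments in triplicate.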

The target of assay [2] is T2, Alpha-1A adrenergic receptor (Rattus norvegicus, UniProt P43140).
T2 sequence (P43140 whole entry): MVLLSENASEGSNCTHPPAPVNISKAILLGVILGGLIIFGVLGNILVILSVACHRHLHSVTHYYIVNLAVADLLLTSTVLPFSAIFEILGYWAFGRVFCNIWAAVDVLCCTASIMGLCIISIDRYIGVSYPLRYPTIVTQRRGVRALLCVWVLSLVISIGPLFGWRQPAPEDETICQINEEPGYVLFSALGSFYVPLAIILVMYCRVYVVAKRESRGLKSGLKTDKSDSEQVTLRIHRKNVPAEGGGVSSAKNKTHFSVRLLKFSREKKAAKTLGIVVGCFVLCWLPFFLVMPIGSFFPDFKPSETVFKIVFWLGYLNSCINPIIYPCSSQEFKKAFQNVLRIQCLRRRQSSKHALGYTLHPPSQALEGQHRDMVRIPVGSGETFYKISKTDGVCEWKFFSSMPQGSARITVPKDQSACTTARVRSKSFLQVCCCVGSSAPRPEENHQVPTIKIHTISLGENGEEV
Nature of the assay: Antagonist activity at alpha1A adrenergic receptor in Wistar rat prostatic rat vas deferens assessed as inhibition of noradrenaline-induced contraction preincubated for 30 mins followed by noradrenaline addition measured after 45 mins in presence of cocaine hydrochloride. Particulars: read-out: pA2 (converted). Type of assay: functional. Put shortly: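 Prostatic rat vas deferens, 2 cm portions, held at 0.35 g in Tyrode (pH 7.4, 37 °C, 95% O2/5% CO2). Cocaine 10 μM added 20 min before the agonist. Tissue equilibrated 45 min and primed twice with 10 μM noradrenaline. Isotonic cumulative noradrenaline curves were run before and after 30 min antagonist. pA2 came from Schild plots (≥3 concentrations); otherwise pKB (van Rossum). n ≥ 4.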

The species entered for assay [3] is Rattus norvegicus. Nature of the assay: Selectivity ratio of compound effect for antagonism of alpha1B adrenergic receptor in Wistar rat spleen to compound effect for antagonism of alpha1D adrenergic receptor in Wistar rat thoracic aorta. Put shortly: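 Ratio taken as the antilog of the difference between rat tissue pA2 or pKB values for the two subtypes (vas deferens α1A, spleen α1B, aorta α1D organ-bath antagonism).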

For assay [4], the target named is T3, Alpha-1D adrenergic receptor (Homo sapiens, UniProt P25100).
T3 sequence (P25100 whole entry): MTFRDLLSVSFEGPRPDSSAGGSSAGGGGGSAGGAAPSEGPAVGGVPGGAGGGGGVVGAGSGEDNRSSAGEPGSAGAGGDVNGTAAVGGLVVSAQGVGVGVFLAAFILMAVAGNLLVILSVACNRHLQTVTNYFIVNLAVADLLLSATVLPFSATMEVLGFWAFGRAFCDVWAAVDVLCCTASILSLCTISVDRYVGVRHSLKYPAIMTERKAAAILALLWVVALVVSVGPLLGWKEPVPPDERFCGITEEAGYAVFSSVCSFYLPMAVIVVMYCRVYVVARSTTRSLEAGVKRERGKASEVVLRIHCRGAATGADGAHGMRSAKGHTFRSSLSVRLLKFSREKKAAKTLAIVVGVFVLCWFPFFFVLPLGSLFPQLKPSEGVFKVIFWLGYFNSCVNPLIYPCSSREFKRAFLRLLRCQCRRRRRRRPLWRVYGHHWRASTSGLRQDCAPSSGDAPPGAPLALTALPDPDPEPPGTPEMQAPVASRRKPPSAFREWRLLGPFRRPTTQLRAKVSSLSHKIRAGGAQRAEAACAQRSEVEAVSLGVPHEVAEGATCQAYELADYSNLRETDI
The assay can be described thus: Displacement of [3H]prazosin from human alpha1D adrenergic receptor expressed in CHO cell membranes after 30 mins by rapid filtration method. Put shortly: as §1

The species named for assay [5] is Homo sapiens. Nature of the assay: Selectivity ratio of compound effect for displacement of [3H]prazosin from human alpha1B adrenergic receptor expressed in CHO cell membranes to compound effect for displacement of [3H]prazosin from human alpha1D adrenergic receptor expressed in CHO cell membranes. An outline of the steps:
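Ratio taken as the antilog of the difference between pKi values from [3H]prazosin displacement at human α1 subtypes expressed in CHO membranes.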
(In a radioligand displacement assay an active substance lowers the binding of a labelled ligand.)

Turning to `COc1cc2nc(N3CCN(C(C)=O)[C@@H]4CCCC[C@@H]43)nc(N)c2cc1OC`, the results for the Ki in assay [1] and in assay [4] were 0.741 nM and 0.151 nM, respectively. In addition, the Kb in assay [2] is 44.7 nM. Moreover, the Selectivity ratio in assay [3] was 4; in assay [5] it was 0.2.
Turning to `COc1cc2nc(N3CCN(C(=O)COc4c(OC)cccc4C(C)C)[C@H]4CCCC[C@H]43)nc(N)c2cc1OC`, the Ki in assay [1] was 0.151 nM; in assay [4], 0.389 nM. Besides, the Kb in assay [2] was 151 nM. The values for the Selectivity ratio in assay [3] and in assay [5] were 0.3 and 3, respectively.
On to `COc1cc2nc(N3CCN(C(=O)OCc4ccccc4)[C@@H]4CCCC[C@@H]43)nc(N)c2cc1OC`, for which the Ki in assay [1] was 0.191 nM; in assay [4] it was 0.0398 nM. Besides, the Kb in assay [2] was 16.2 nM. Further, the Selectivity ratio in assay [3] came out at 0.3; in assay [5] it was 0.2.
Consider `CCCCCC(=O)N1CCN(c2nc(N)c3cc(OC)c(OC)cc3n2)[C@@H]2CCCC[C@@H]21`, for which the inhibitory constant (Ki) is 0.912 nM in assay [1] and 3.72 nM in assay [4]. The Selectivity ratio in assay [3] was 15; in assay [5] it was 4.
With `COc1cc2nc(N3CCN(C(=O)OCc4ccccc4)[C@H]4CCCC[C@H]43)nc(N)c2cc1OC`, the figures for the inhibitory constant (Ki) in assay [1] and in assay [4] were 0.38 nM and 3.98 nM, respectively. Also, in assay [2], the Kb was 776 nM. The values for the Selectivity ratio in assay [3] and in assay [5] were 141 and 11, respectively.
On to `CCCN(CCC)c1nc(N2CCN(C(=O)c3ccco3)[C@@H]3CCCC[C@@H]32)nc2cc(OC)c(OC)cc12`, for which the figures for the Ki in assay [1] and in assay [4] were 0.129 nM and 0.0631 nM, respectively. In addition, the Selectivity ratio in assay [3] was 1; in assay [5], 0.5.
For `CCCN(CCC)c1nc(N2CCN(C(=O)c3ccco3)[C@H]3CCCC[C@H]32)nc2cc(OC)c(OC)cc12`, in that order: 0.302 nM, 5.13 nM, 44 and 17.
In the case of `COc1cc2nc(N3CCN(C(=O)C4COc5ccccc5O4)[C@H]4CCCC[C@H]43)nc(N)c2cc1OC` (single isomer, unassigned; (-)) [CYCLODOXAZOSIN], the Kb in assay [2] was 200 nM. Moreover, in assay [3], the Selectivity ratio came to 32.
In the case of `COc1cc2nc(N3CCN(C(=O)Cc4ccc5ccccc5c4)[C@H]4CCCC[C@H]43)nc(N)c2cc1OC`, the inhibition constant Ki in assay [1] was 1.17 nM; in assay [4] it was 2.24 nM. For the same compound, the Selectivity ratio in assay [3] was determined as 15; in assay [5], 2.
For `COc1cc2nc(N3CCN(C(=O)C(C)(C)C)[C@H]4CCCC[C@H]43)nc(N)c2cc1OC`, in that order: 0.776 nM, 6.17 nM, 26 and 8.
Turning to `COc1cc2nc(N3CCN(C(C)=O)[C@H]4CCCC[C@H]43)nc(N)c2cc1OC`, the values for the Ki in assay [1] and in assay [4] were 9.12 nM and 105 nM, respectively. In addition, the Kb in assay [2] is 3020 nM. In addition, the Selectivity ratio in assay [3] stood at 562; in assay [5] it was 12.
